Rows were chosen to be rich in hits. Some 3.5% of all compounds tested hit in one or more screens of this group.
MrgX1 antagonist = antagonists of human MrgX1 receptor, primary screen, HEK293 cells, Fluo-4 calcium flux; B-score at 10 µM; BAM8-22 antagonism; active compounds read low; actives 1.3% (n = 310,000); AID 588676, 2011;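 active = calcium-response B-score plate-corrected more than 3 library SD below zero, starting fluorescence within 5 deviations, no agonist response on first addition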;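 also: peak minus trough fluorescence over baseline after final BAM8-22 challenge near maximal dose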
Target sequence (Q96LB2 whole entry, looked up): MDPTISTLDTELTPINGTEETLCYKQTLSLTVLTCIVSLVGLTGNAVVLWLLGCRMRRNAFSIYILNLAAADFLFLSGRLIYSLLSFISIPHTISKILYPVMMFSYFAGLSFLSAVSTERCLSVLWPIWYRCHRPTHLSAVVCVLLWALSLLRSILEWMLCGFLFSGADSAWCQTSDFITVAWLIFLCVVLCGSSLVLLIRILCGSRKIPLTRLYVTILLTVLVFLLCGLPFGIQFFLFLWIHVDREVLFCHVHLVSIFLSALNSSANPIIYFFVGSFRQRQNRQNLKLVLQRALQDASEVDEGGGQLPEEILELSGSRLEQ
MrgX1 allo act = positive allosteric modulators of MrgX1, primary screen, HEK293 cells, Fluo-4 calcium flux; Mas-related G-protein coupled receptor member X1 (Homo sapiens), Q96LB2; FDSS; active compounds read high; B-score at 10 µM; actives 0.63% (n = 310,000);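 active = plate-corrected calcium response at least 3 library SD above typical, normal starting fluorescence, not activating the receptor alone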;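 also: compound read alongside a low EC10 to EC30 dose of BAM8-22 agonist; peak minus trough fluorescence over baseline measured at the second addition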
MrgX1 ag = agonists of human MrgX1 receptor, primary screen, HEK293 cells, Fluo-4 calcium flux; Mas-related G-protein coupled receptor member X1 (Homo sapiens), Q96LB2; Fluo-4 calcium fluorescence, agonist mode; active compounds read high; B-score at 10 µM; actives 0.44% (n = 310,000);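 active = calcium response B-score plate-corrected fluorescence ratio at least 3 library SD, with starting fluorescence B-score inside 5 SD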
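Material – MrgX1-expressing HEK293 cells · Input – 15,000 cells seeded per well · Dosing – compound as first of three additions · Times – overnight seeding, then 1 h dark dye loading · Measured by – kinetic Fluo-4 NW fluorescence of intracellular calcium · Read-out – B-scored fluorescence response ratio · Benchmarks – positive and negative control wells on each plate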
RGS4 inh = RGS4 inhibitors, primary screen, cell-based, HEK293 M3R inducible RGS4, calcium flux | Regulator of G-protein signaling 4 (Homo sapiens), P49798 | Fluo-4 calcium flux; active compounds read high; triggered by carbachol at its EC20 | B-score at 10 µM | actives 0.45% (n = 310,000) | AID 463165, 2010;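 active = B-score, a plate-corrected calcium signal, over three deviations above library mean, with baseline fluorescence within five deviations of library mean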;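 also: RGS4 expression induced by doxycycline in cells with stable M3 receptor; B-score is computed from the integrated fluorescence ratio over baseline after carbachol; higher B-score means a larger calcium signal and so more RGS4 inhibition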
Target sequence (P49798 whole entry, looked up): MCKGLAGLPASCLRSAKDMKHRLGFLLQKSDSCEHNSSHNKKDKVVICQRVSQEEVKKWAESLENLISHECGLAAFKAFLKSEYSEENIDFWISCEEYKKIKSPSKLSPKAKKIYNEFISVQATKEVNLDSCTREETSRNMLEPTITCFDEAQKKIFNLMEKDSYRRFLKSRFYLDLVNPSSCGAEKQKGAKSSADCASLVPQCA
RGS4 pot = RGS4 potentiators or activators, primary screen, cell-based, HEK293 M3R inducible RGS4, calcium flux; carbachol calcium flux Fluo4; active compounds read low; B-score at 10 µM; actives 0.92% (n = 310,000);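 active = B-score of the integrated calcium signal more than 4 SD below the library mean, with starting fluorescence not abnormally high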;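 also: negative B-score means reduced calcium response which marks RGS4 activation or potentiation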
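Material: Inducible-RGS4 HEK293 cells carrying M3 receptor; also added: carbachol at ECmax as muscarinic agonist stimulus; incubation: compound preincubation 20 min at room temperature before agonist; signal: Fluo4-AM (2 µM) calcium-flux fluorescence, kinetic read; measure: integrated calcium ratio converted to B score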
MrgX1 ant reconf = MrgX1 receptor antagonists, duplicate retest, confirmation, HEK293 cells, Fluo-4 calcium flux. shares compounds with MrgX1 antagonist. BAM8-22 calcium flux; active compounds read low. remaining BAM8-22 calcium response % of control (active compounds read low), % at 10 µM. actives 19% (n = 2,300). AID 602420, 2012;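 active = remaining agonist calcium response no higher than 100% minus 3 SD of agonist-only control wells, with starting fluorescence near control levels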;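 also: agonist BAM8-22 given at a near maximal EC90 to ECmax level; peak minus minimum fluorescence divided by baseline after agonist addition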
HEK293 Ca flux = nonspecific calcium signal in parental HEK293, confirmation, counter-screen for MrgX1 antagonist project, parental HEK293 cells, Fluo-4 calcium flux. shares compounds with MrgX1 antagonist. Fluo-4 calcium fluorescence, FDSS. fluorescence ratio F(max-min)/F0 at 10 µM. actives 2% (n = 4,000). AID 624111, 2012;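 active = duplicate-averaged calcium fluorescence ratio at least three times the standard deviation of buffer wells, a nonspecific response in parental cells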
HEK293 Ca counter = calcium response in parental HEK293 cells, primary screen, counter-screen for MrgX1 allosteric activator project, cell-based, Fluo-4 calcium flux, duplicate | shares compounds with MrgX1 antagonist | Fluo-4 fluorescence ratio; active compounds read high | fluorescence ratio F(max-min)/F0 at 10 µM | AID 624114, 2012 | actives 0.4% (n = 4,000);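 active = calcium fluorescence ratio, averaged over duplicates, at least 3 SD of the buffer-well ratio, meaning a nonspecific response in receptor-free cells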;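 also: untransfected parental HEK293 lacking MrgX1 used as counterscreen for MrgX1 allosteric activators; fluorescence change taken during the second addition on a kinetic imager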
HEK293 Ca cntr2 = calcium response in parental HEK293 cells, primary screen, counter-screen for MrgX1 agonist project, cell-based, Fluo-4 calcium flux, duplicate, agonist mode | fluorescence ratio F(max-min)/F0 at 10 µM | actives 8.7% (n = 4,000) | shares compounds with MrgX1 antagonist | Fluo-4 calcium fluorescence (FDSS); active compounds read high;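 active = calcium fluorescence ratio at least three times the spread of buffer wells, meaning a non-specific response in parental cells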
Large screens that a line does not name were inactive (follow-up assays come after a bar, where shown).

CCCCCn1nc(C)c(/C=N/NC(=O)c2ccoc2C)c1C	none
O=C(NCc1ccc2c(c1)OCO2)c1cccc(Cl)c1	MrgX1 antagonist -5.2 | MrgX1 ant reconf inactive | HEK293 Ca flux inactive | HEK293 Ca counter inactive | HEK293 Ca cntr2 inactive
Clc1cccc(Cl)c1CO/N=C/c1cccs1	none
CCc1c(C)c2c(C)nn(-c3ccccc3)c2[nH]c1=O	MrgX1 antagonist -4.56 | MrgX1 ant reconf 85.1% | HEK293 Ca flux inactive | HEK293 Ca counter inactive | HEK293 Ca cntr2 inactive
CCC(C)NC(=O)C1CCN(S(=O)(=O)c2cc([N+](=O)[O-])ccc2Cl)CC1 (stereo not given)	none
O=C(OCc1nnc(-c2ccccc2)o1)C1CC(=O)N(c2ccccc2)C1 (stereo not given)	none
O=C1OCCC1Sc1nc2ccccc2c(=O)n1Cc1ccccc1 (stereo not given)	MrgX1 antagonist -6.15 | MrgX1 ant reconf inactive | HEK293 Ca flux inactive | HEK293 Ca counter inactive | HEK293 Ca cntr2 inactive
COc1ccc(Cl)cc1S(=O)(=O)NCc1cccnc1	MrgX1 antagonist -5.7 | MrgX1 ant reconf inactive | HEK293 Ca flux inactive | HEK293 Ca counter inactive | HEK293 Ca cntr2 inactive
Cc1ccc(NC(=S)NCCc2ccccc2)c(C)c1	MrgX1 antagonist -5.2 | MrgX1 ant reconf inactive | HEK293 Ca flux inactive | HEK293 Ca counter inactive | HEK293 Ca cntr2 inactive
CC(=O)Nc1ccccc1-c1nc2ccc(C(=O)N3CCN(c4cccc(C)c4)C(C)C3)cc2[nH]c1=O (stereo not given)	none
O=C(Cc1cccs1)Nc1ccc(-c2nnc(-c3ccccc3)o2)cc1	none
Nc1nc(/C=C/c2cccnc2)nc(-c2ccccc2O)n1	MrgX1 antagonist -4.8 | MrgX1 ant reconf inactive | HEK293 Ca flux inactive | HEK293 Ca counter inactive | HEK293 Ca cntr2 inactive
COc1ccc(CCN(C)C(=O)c2oc3ccccc3c2C)cc1OC	none
O=C(c1ccc(CS(=O)c2ccc(F)cc2)o1)N1CCN(C2CCCCC2)CC1 (stereo not given)	none
COc1c2c(nc3ccccc13)OC(C(C)(O)CO)C2 (stereo not given)	MrgX1 antagonist -6.89 | MrgX1 ant reconf inactive | HEK293 Ca flux inactive | HEK293 Ca counter inactive | HEK293 Ca cntr2 inactive
Cc1cc(Cl)ccc1NC(=O)C1CCN(S(C)(=O)=O)CC1	none
Cc1ccc(Cn2ccsc2=NC(=O)COC(=O)c2ccc(O)cc2O)cc1	MrgX1 antagonist -7.7 | MrgX1 ant reconf inactive | HEK293 Ca flux inactive | HEK293 Ca counter inactive | HEK293 Ca cntr2 inactive
CCN(CC)C(=O)N1CCC(NC(=O)c2ccccc2)CC1	MrgX1 antagonist -7.5 | MrgX1 ant reconf inactive | HEK293 Ca flux inactive | HEK293 Ca counter inactive | HEK293 Ca cntr2 inactive
CN(CC(=O)OCC(=O)NCC(F)(F)F)S(=O)(=O)c1ccc(Cl)cc1	none
Cc1cc(NC(=O)CCCn2cc([N+](=O)[O-])cn2)n(Cc2ccc(F)cc2)n1	none
Cc1ccccc1OCCN(C#N)c1nc(N(C)C)nc(N(C)C)n1	MrgX1 antagonist -4.9 | MrgX1 ant reconf inactive | HEK293 Ca flux inactive | HEK293 Ca counter inactive | HEK293 Ca cntr2 inactive
COc1ccc2oc(-c3ccc(NC(=O)c4ccc(N5CCOCC5)c([N+](=O)[O-])c4)cc3)nc2c1	none
Nc1ccc(Oc2cccc(Oc3ccc(N)cc3)c2)cc1	none
COc1cc(NC(=S)N2CCCCC2C)c(OC)cc1Cl (stereo not given)	MrgX1 antagonist -6.5 | MrgX1 ant reconf inactive | HEK293 Ca flux inactive | HEK293 Ca counter inactive | HEK293 Ca cntr2 inactive
CCn1nnc2cc(C(=O)Nc3cc(OC)cc(OC)c3)ccc21	MrgX1 antagonist -8.75 | MrgX1 ant reconf inactive | HEK293 Ca flux inactive | HEK293 Ca counter inactive | HEK293 Ca cntr2 inactive
COc1ccc(OC)c(NC(=O)c2[nH]c(C)c(C(C)=O)c2C)c1	none
Cc1ccc(C2=NC(C)(C)N=C2SCC(=O)Nc2ccc(Cl)cc2)cc1	MrgX1 antagonist -5.67 | MrgX1 ant reconf inactive | HEK293 Ca flux inactive | HEK293 Ca counter inactive | HEK293 Ca cntr2 inactive
COC(=O)c1cc(C#N)c(OC)nc1C	MrgX1 antagonist -5.1 | MrgX1 ant reconf inactive | HEK293 Ca flux inactive | HEK293 Ca counter inactive | HEK293 Ca cntr2 inactive
Cc1ccc2c(c1)CCCN2S(=O)(=O)c1cccc(C(=O)Nc2ccccc2C(=O)O)c1	MrgX1 antagonist -6.7 | MrgX1 ant reconf 67% | HEK293 Ca flux inactive | HEK293 Ca counter inactive | HEK293 Ca cntr2 inactive
COCCn1c(=S)[nH]c2cc(OC)c(OC)cc2c1=O	MrgX1 antagonist -9.1 | MrgX1 ant reconf inactive | HEK293 Ca flux inactive | HEK293 Ca counter inactive | HEK293 Ca cntr2 inactive
CCN=C(NCC)SC1CC(=O)N(c2ccccc2)C1=O (stereo not given)	MrgX1 antagonist -8.16 | MrgX1 ant reconf inactive | HEK293 Ca flux inactive | HEK293 Ca counter inactive | HEK293 Ca cntr2 inactive
COc1ccc(CC(C)N2CCN(Cc3ccccc3)CC2)c(OC)c1 (stereo not given)	MrgX1 antagonist -4.5 | MrgX1 ant reconf inactive | HEK293 Ca flux inactive | HEK293 Ca counter inactive | HEK293 Ca cntr2 inactive
CC1(C)Cc2c(C#N)c(N)n(-c3ccccc3)c(=O)c2CO1	MrgX1 antagonist -13 | MrgX1 ant reconf inactive | HEK293 Ca flux inactive | HEK293 Ca counter inactive | HEK293 Ca cntr2 inactive
Cc1nn(C(=O)CCCC(=O)NCc2ccccc2)c2ccccc12	none
Cc1ccc(Cl)cc1N1CCN(C(=O)c2ccc(CS(=O)Cc3ccc(Cl)cc3)o2)CC1 (stereo not given)	none
c1ccc2c(c1)CC(N1CCCCC1)c1ccccc1S2 (stereo not given)	none
CCN1CCN(c2nc3c(c(=O)[nH]c(=O)n3C)n2CCSc2nc3ccccc3s2)CC1	MrgX1 antagonist -6.3 | MrgX1 ant reconf inactive | HEK293 Ca flux inactive | HEK293 Ca counter inactive | HEK293 Ca cntr2 inactive
CCOC(=O)c1c(S(=O)(=O)Nc2ccc(F)cc2C)c(C)n(C)c1C	none

Source: PubChem
